Assay results: ChEMBL document CHEMBL4152256, “Structure-activity relationship of new antimalarial 1-aryl-3-susbtituted propanol derivatives: Synthesis, preliminary toxicity profiling, parasite life cycle stage studies, target exploration, and targeted delivery” (Eur J Med Chem, 2018)

Tests used:
[1] = system: Plasmodium falciparum; experiment: Antiplasmodial activity against multidrug-resistant Plasmodium falciparum FCR-3 by [3H]-hypoxanthine incorporation assay; assay type: functional, organism-based, FCR-3/Gambia; conditions: Plasmodium falciparum, FCR-3/Gambia
Procedure, shortened: (§1)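 Blood-stage P. falciparum 3D7 and FCR-3 were tested by a modified [3H]-hypoxanthine incorporation assay. Chloroquine was the reference in all runs.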

[2] = system: Plasmodium falciparum; experiment: Antiplasmodial activity against chloroquine-sensitive Plasmodium falciparum 3D7 by [3H]-hypoxanthine incorporation assay; assay type: functional, organism-based; conditions: Plasmodium falciparum, 3D7; procedure, shortened: as §1
[3] = Cytotoxicity against human HepG2A16 cells by MTT assay; assay type: cell-based; conditions: HepG2A16 cells
Procedure, shortened: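 MTT viability assay on HepG2-A16 cells, giving CC50 values.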

[4] = Selectivity index, ratio of CC50 for human HepG2A16 cells by MTT assay to IC50 for multidrug-resistant Plasmodium falciparum FCR-3; assay type: toxicity; conditions: HepG2A16 cells, read-out: Ratio CC50/IC50
Procedure, shortened: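 HepG2-A16 human hepatoma cells were tested by MTT viability assay to give CC50. Blood-stage activity was measured against the multidrug-resistant P. falciparum FCR-3 strain by [3H]-hypoxanthine incorporation to give IC50. SI = CC50 HepG2 / FCR-3 IC50.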

[5] = Solubility of the compound in DSPC:cholesterol:DSPE-PEG2000-Mal:DOPE-Rho lipid mixture at 250 uM; assay type: physicochemical
Procedure, shortened: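 Compound added at 250 µM drug to the initial liposome lipid mixture (10 mM total lipid); precipitation and UV-visible absorbance above 300 nm assessed after encapsulation, removal of unencapsulated material and extraction with 1% w/v SDS in RPMI-A.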

[6] = Genotoxicity in Salmonella typhimurium TA1535 harboring pSK1002 assessed as survival at 0.125 mg/ml in absence of Sprague-Dawley rat liver S9 fraction after by SOS/umu assay relative to control; assay type: toxicity, organism-based; conditions: salmonella enterica subsp. enterica serovar typhimurium, read-out: Survival
[7] = Genotoxicity in Salmonella typhimurium TA1535 harboring pSK1002 assessed as umu gene induction at 0.125 mg/ml in absence of Sprague-Dawley rat liver S9 fraction after by SOS/umu assay relative to control; assay type: toxicity, organism-based; conditions: salmonella enterica subsp. enterica serovar typhimurium, read-out: FC
[8] = Genotoxicity in Salmonella typhimurium TA1535 harboring pSK1002 assessed as survival at 0.125 mg/ml in presence of Sprague-Dawley rat liver S9 fraction after by SOS/umu assay relative to control; assay type: toxicity, organism-based; conditions: salmonella enterica subsp. enterica serovar typhimurium, read-out: Survival
[9] = Genotoxicity in Salmonella typhimurium TA1535 harboring pSK1002 assessed as umu gene induction at 0.125 mg/ml in presence of Sprague-Dawley rat liver S9 fraction after by SOS/umu assay relative to control; assay type: toxicity, organism-based; conditions: salmonella enterica subsp. enterica serovar typhimurium, read-out: FC
[10] = Genotoxicity in Salmonella typhimurium TA1535 harboring pSK1002 assessed as survival at 0.063 mg/ml in absence of Sprague-Dawley rat liver S9 fraction after by SOS/umu assay relative to control; assay type: toxicity, organism-based; conditions: salmonella enterica subsp. enterica serovar typhimurium, read-out: Survival
[11] = Genotoxicity in Salmonella typhimurium TA1535 harboring pSK1002 assessed as umu gene induction at 0.063 mg/ml in absence of Sprague-Dawley rat liver S9 fraction after by SOS/umu assay relative to control; assay type: toxicity, organism-based; conditions: salmonella enterica subsp. enterica serovar typhimurium, read-out: FC
[12] = Genotoxicity in Salmonella typhimurium TA1535 harboring pSK1002 assessed as survival at 0.063 mg/ml in presence of Sprague-Dawley rat liver S9 fraction after by SOS/umu assay relative to control; assay type: toxicity, organism-based; conditions: salmonella enterica subsp. enterica serovar typhimurium, read-out: Survival
[13] = Genotoxicity in Salmonella typhimurium TA1535 harboring pSK1002 assessed as umu gene induction at 0.063 mg/ml in presence of Sprague-Dawley rat liver S9 fraction after by SOS/umu assay relative to control; assay type: toxicity, organism-based; conditions: salmonella enterica subsp. enterica serovar typhimurium, read-out: FC
[14] = Genotoxicity in Salmonella typhimurium TA1535 harboring pSK1002 assessed as survival at 0.031 mg/ml in absence of Sprague-Dawley rat liver S9 fraction after by SOS/umu assay relative to control; assay type: toxicity, organism-based; conditions: salmonella enterica subsp. enterica serovar typhimurium, read-out: Survival
[15] = Genotoxicity in Salmonella typhimurium TA1535 harboring pSK1002 assessed as umu gene induction at 0.031 mg/ml in absence of Sprague-Dawley rat liver S9 fraction after by SOS/umu assay relative to control; assay type: toxicity, organism-based; conditions: salmonella enterica subsp. enterica serovar typhimurium, read-out: FC
[16] = Genotoxicity in Salmonella typhimurium TA1535 harboring pSK1002 assessed as survival at 0.031 mg/ml in presence of Sprague-Dawley rat liver S9 fraction after by SOS/umu assay relative to control; assay type: toxicity, organism-based; conditions: salmonella enterica subsp. enterica serovar typhimurium, read-out: Survival
[17] = Genotoxicity in Salmonella typhimurium TA1535 harboring pSK1002 assessed as umu gene induction at 0.031 mg/ml in presence of Sprague-Dawley rat liver S9 fraction after by SOS/umu assay relative to control; assay type: toxicity, organism-based; conditions: salmonella enterica subsp. enterica serovar typhimurium, read-out: FC
[18] = Genotoxicity in Salmonella typhimurium TA1535 harboring pSK1002 assessed as survival at 0.016 mg/ml in absence of Sprague-Dawley rat liver S9 fraction after by SOS/umu assay relative to control; assay type: toxicity, organism-based; conditions: salmonella enterica subsp. enterica serovar typhimurium, read-out: Survival
[19] = Genotoxicity in Salmonella typhimurium TA1535 harboring pSK1002 assessed as umu gene induction at 0.016 mg/ml in absence of Sprague-Dawley rat liver S9 fraction after by SOS/umu assay relative to control; assay type: toxicity, organism-based; conditions: salmonella enterica subsp. enterica serovar typhimurium, read-out: FC
[20] = Genotoxicity in Salmonella typhimurium TA1535 harboring pSK1002 assessed as survival at 0.016 mg/ml in presence of Sprague-Dawley rat liver S9 fraction after by SOS/umu assay relative to control; assay type: toxicity, organism-based; conditions: salmonella enterica subsp. enterica serovar typhimurium, read-out: Survival
[21] = Genotoxicity in Salmonella typhimurium TA1535 harboring pSK1002 assessed as umu gene induction at 0.016 mg/ml in presence of Sprague-Dawley rat liver S9 fraction after by SOS/umu assay relative to control; assay type: toxicity, organism-based; conditions: salmonella enterica subsp. enterica serovar typhimurium, read-out: FC
[22] = Genotoxicity in Salmonella typhimurium TA1535 harboring pSK1002 assessed as survival at 0.008 mg/ml in absence of Sprague-Dawley rat liver S9 fraction after by SOS/umu assay relative to control; assay type: toxicity, organism-based; conditions: salmonella enterica subsp. enterica serovar typhimurium, read-out: Survival
[23] = Genotoxicity in Salmonella typhimurium TA1535 harboring pSK1002 assessed as umu gene induction at 0.008 mg/ml in absence of Sprague-Dawley rat liver S9 fraction after by SOS/umu assay relative to control; assay type: toxicity, organism-based; conditions: salmonella enterica subsp. enterica serovar typhimurium, read-out: FC
[24] = Genotoxicity in Salmonella typhimurium TA1535 harboring pSK1002 assessed as survival at 0.008 mg/ml in presence of Sprague-Dawley rat liver S9 fraction after by SOS/umu assay relative to control; assay type: toxicity, organism-based; conditions: salmonella enterica subsp. enterica serovar typhimurium, read-out: Survival
[25] = Genotoxicity in Salmonella typhimurium TA1535 harboring pSK1002 assessed as umu gene induction at 0.008 mg/ml in presence of Sprague-Dawley rat liver S9 fraction after by SOS/umu assay relative to control; assay type: toxicity, organism-based; conditions: salmonella enterica subsp. enterica serovar typhimurium, read-out: FC
[26] = Genotoxicity in Salmonella typhimurium TA1535 harboring pSK1002 assessed as survival at 0.004 mg/ml in absence of Sprague-Dawley rat liver S9 fraction after by SOS/umu assay relative to control; assay type: toxicity, organism-based; conditions: salmonella enterica subsp. enterica serovar typhimurium, read-out: Survival
[27] = Genotoxicity in Salmonella typhimurium TA1535 harboring pSK1002 assessed as umu gene induction at 0.004 mg/ml in absence of Sprague-Dawley rat liver S9 fraction after by SOS/umu assay relative to control; assay type: toxicity, organism-based; conditions: salmonella enterica subsp. enterica serovar typhimurium, read-out: FC
[28] = Genotoxicity in Salmonella typhimurium TA1535 harboring pSK1002 assessed as survival at 0.004 mg/ml in presence of Sprague-Dawley rat liver S9 fraction after by SOS/umu assay relative to control; assay type: toxicity, organism-based; conditions: salmonella enterica subsp. enterica serovar typhimurium, read-out: Survival
[29] = Genotoxicity in Salmonella typhimurium TA1535 harboring pSK1002 assessed as umu gene induction at 0.004 mg/ml in presence of Sprague-Dawley rat liver S9 fraction after by SOS/umu assay relative to control; assay type: toxicity, organism-based; conditions: salmonella enterica subsp. enterica serovar typhimurium, read-out: FC
[30] = Genotoxicity in Salmonella typhimurium TA1535 harboring pSK1002 assessed as survival at 0.002 mg/ml in absence of Sprague-Dawley rat liver S9 fraction after by SOS/umu assay relative to control; assay type: toxicity, organism-based; conditions: salmonella enterica subsp. enterica serovar typhimurium, read-out: Survival
[31] = Genotoxicity in Salmonella typhimurium TA1535 harboring pSK1002 assessed as umu gene induction at 0.002 mg/ml in absence of Sprague-Dawley rat liver S9 fraction after by SOS/umu assay relative to control; assay type: toxicity, organism-based; conditions: salmonella enterica subsp. enterica serovar typhimurium, read-out: FC
[32] = Genotoxicity in Salmonella typhimurium TA1535 harboring pSK1002 assessed as survival at 0.002 mg/ml in presence of Sprague-Dawley rat liver S9 fraction after by SOS/umu assay relative to control; assay type: toxicity, organism-based; conditions: salmonella enterica subsp. enterica serovar typhimurium, read-out: Survival
[33] = Genotoxicity in Salmonella typhimurium TA1535 harboring pSK1002 assessed as umu gene induction at 0.002 mg/ml in presence of Sprague-Dawley rat liver S9 fraction after by SOS/umu assay relative to control; assay type: toxicity, organism-based; conditions: salmonella enterica subsp. enterica serovar typhimurium, read-out: FC
[34] = Genotoxicity in Salmonella typhimurium TA1535 harboring pSK1002 assessed as survival at 0.001 mg/ml in absence of Sprague-Dawley rat liver S9 fraction after by SOS/umu assay relative to control; assay type: toxicity, organism-based; conditions: salmonella enterica subsp. enterica serovar typhimurium, read-out: Survival
[35] = Genotoxicity in Salmonella typhimurium TA1535 harboring pSK1002 assessed as umu gene induction at 0.001 mg/ml in absence of Sprague-Dawley rat liver S9 fraction after by SOS/umu assay relative to control; assay type: toxicity, organism-based; conditions: salmonella enterica subsp. enterica serovar typhimurium, read-out: FC
[36] = Genotoxicity in Salmonella typhimurium TA1535 harboring pSK1002 assessed as survival at 0.001 mg/ml in presence of Sprague-Dawley rat liver S9 fraction after by SOS/umu assay relative to control; assay type: toxicity, organism-based; conditions: salmonella enterica subsp. enterica serovar typhimurium, read-out: Survival
[37] = Genotoxicity in Salmonella typhimurium TA1535 harboring pSK1002 assessed as umu gene induction at 0.001 mg/ml in presence of Sprague-Dawley rat liver S9 fraction after by SOS/umu assay relative to control; assay type: toxicity, organism-based; conditions: salmonella enterica subsp. enterica serovar typhimurium, read-out: FC

COC(=O)c1ccc(C(O)CCN2CCN(C(c3ccccc3)c3ccccc3)CC2)cc1 (stereo unspecified)
IC50 [1]: 1460 nM
IC50 [2]: 1690 nM
CC50 [3]: 84000 nM
selectivity ratio [4]: 58
solubility [5]: Insoluble

O=[N+]([O-])c1ccccc1N1CCN(CCC(O)c2ccc(F)c3ccccc23)CC1 (stereo unspecified)
IC50 [1]: 2620 nM
IC50 [2]: 920 nM
CC50 [3]: 19900 nM
selectivity ratio [4]: 8
viability at 0.125 mg/ml [6]: 174%
fold induction at 0.125 mg/ml [7]: 0.5
viability at 0.125 mg/ml [8]: 76.2%
fold induction at 0.125 mg/ml [9]: 1.3
viability at 0.063 mg/ml [10]: 118%
fold induction at 0.063 mg/ml [11]: 0.8
viability at 0.063 mg/ml [12]: 63.8%
fold induction at 0.063 mg/ml [13]: 1.4
viability at 0.031 mg/ml [14]: 66.8%
fold induction at 0.031 mg/ml [15]: 1.5
viability at 0.031 mg/ml [16]: 63.2%
fold induction at 0.031 mg/ml [17]: 1.9
viability at 0.016 mg/ml [18]: 50.6%
fold induction at 0.016 mg/ml [19]: 2
viability at 0.016 mg/ml [20]: 64.5%
fold induction at 0.016 mg/ml [21]: 1.9
viability at 0.008 mg/ml [22]: 87.9%
fold induction at 0.008 mg/ml [23]: 1.7
viability at 0.008 mg/ml [24]: 89.5%
fold induction at 0.008 mg/ml [25]: 1
viability at 0.004 mg/ml [26]: 106%
fold induction at 0.004 mg/ml [27]: 0.9
viability at 0.004 mg/ml [28]: 92.2%
fold induction at 0.004 mg/ml [29]: 1.2
viability at 0.002 mg/ml [30]: 111%
fold induction at 0.002 mg/ml [31]: 0.9
viability at 0.002 mg/ml [32]: 84.3%
fold induction at 0.002 mg/ml [33]: 0.7
viability at 0.001 mg/ml [34]: 100%
fold induction at 0.001 mg/ml [35]: 1.1
viability at 0.001 mg/ml [36]: 77.8%
fold induction at 0.001 mg/ml [37]: 1.4
